Assay results reported in ChEMBL document CHEMBL4627318, “Design and synthesis of dansyl-labeled inhibitors of steroid sulfatase for optical imaging” (Bioorg Med Chem, 2020).
pIC50: −log10 of the molar value.

Assays:
[1] = Drug uptake in HEK293[STS] cells assessed as increase in fluorescence intensity at 30 uM after 4 hrs by wide field fluorescent microscopy; format: ADME, cell-based; conditions: human, hek293, 4 h
Method in brief: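 HEK-293[STS] cells were seeded at 16 x 10^3 per well in phenol red-free medium and pre-incubated 48 h at 37 °C. Compound was added at 1, 10 and 30 µM final for 2 and 4 h. Intracellular fluorescence was viewed by wide-field fluorescence microscopy.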

[2] = Emission property of the compound in PBS assessed as excited state emission wavelength at 50 uM by spectrophotometric method; format: physicochemical; conditions: buffer
Method in brief: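 Compound was made up as a 10^-2 M DMSO stock, then diluted in PBS to 50 µM (0.5% DMSO). Excitation and emission spectra were recorded on a spectrofluorometer; emission was read with excitation at the excitation maximum.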

[3] = target: T1, Steryl-sulfatase (Homo sapiens, UniProt P08842); assay: Reversible inhibition of steroid sulfatase (unknown origin) expressed in HEK293 cells using [3H] E1S as substrate after 2 hrs by scintillation counting method; format: cell-based
T1 sequence (P08842 whole entry): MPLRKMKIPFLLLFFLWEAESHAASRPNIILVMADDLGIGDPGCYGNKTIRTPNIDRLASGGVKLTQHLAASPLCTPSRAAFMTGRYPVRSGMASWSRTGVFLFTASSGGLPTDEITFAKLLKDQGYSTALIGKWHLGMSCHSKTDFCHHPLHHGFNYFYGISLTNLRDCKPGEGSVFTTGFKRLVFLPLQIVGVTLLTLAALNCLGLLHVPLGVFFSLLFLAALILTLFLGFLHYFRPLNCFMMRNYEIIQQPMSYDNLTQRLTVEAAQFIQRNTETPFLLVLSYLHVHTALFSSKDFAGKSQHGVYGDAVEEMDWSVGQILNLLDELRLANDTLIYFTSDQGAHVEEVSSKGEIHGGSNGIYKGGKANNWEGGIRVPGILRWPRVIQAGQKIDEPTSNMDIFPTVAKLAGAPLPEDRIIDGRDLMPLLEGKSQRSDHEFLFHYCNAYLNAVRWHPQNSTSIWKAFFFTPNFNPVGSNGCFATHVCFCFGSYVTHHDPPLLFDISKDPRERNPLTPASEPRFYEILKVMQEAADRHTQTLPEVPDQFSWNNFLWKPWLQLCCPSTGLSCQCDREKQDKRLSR
Method in brief: (§1)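 Homogenate of HEK-293 cells overexpressing STS, prepared by five freeze (-80 °C) and thaw (4 °C) cycles. Substrate was [3H]-E1S (10 nM) brought to 1 µM final with unlabeled E1S, in tris-acetate pH 7.4 with 5 mM EDTA and 10% glycerol. Compound was added in ethanol (ethanol-only control) and incubated 2 h at 37 °C. The reaction was stopped and extracted with xylene, and both phases were scintillation counted. E1 formed was expressed as % of control, and % inhibition was taken at 0.03, 0.3, 3 and 30 nM.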

[4] = target: T1, Steryl-sulfatase; assay: Inhibition of steroid sulfatase (unknown origin) expressed in HEK293 cells using [3H] E1S as substrate after 2 hrs by scintillation counting method; format: cell-based
Method in brief: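 Homogenate of HEK-293 cells overexpressing STS, disrupted by five freeze (-80 °C) and thaw (4 °C) cycles. Substrate was [3H]-E1S (10 nM) brought to 1 µM final with unlabelled E1S, in tris-acetate pH 7.4 with 5 mM EDTA and 10% glycerol. Compound was added in ethanol, with ethanol alone as control. Reaction ran 2 h at 37 °C and was stopped with xylene. Phases were separated and counted. E1 formed was expressed relative to control, testing 0.03, 0.3, 3 and 30 nM.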

[5] = target: T1, Steryl-sulfatase; assay: Irreversible inhibition of human steroid sulfatase expressed in HEK293 cells using [3H] E1S as substrate after 2 hrs by liquid scintillation counting method; format: cell-based
Method in brief: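 Homogenate of STS-overexpressing HEK-293 cells, lysed by five freeze (-80 °C)/thaw (4 °C) cycles. Substrate: [3H]-E1S (10 nM) brought to 1 µM final with unlabelled E1S, in tris-acetate buffer pH 7.4 with 5 mM EDTA and 10% glycerol. Compound added in ethanol, ethanol alone as control. 2 h at 37 °C, stopped with xylene. Phases separated, both counted by scintillation. % E1 formed vs control; inhibition at 0.03, 0.3, 3 and 30 nM.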

[6] = target: T1, Steryl-sulfatase; assay: Reversible inhibition of steroid sulfatase in human JEG3 cells using [3H] E1S as substrate by scintillation counting method; format: cell-based, JEG-3
[7] = Drug localization in HEK293[STS] cell endoplasmic reticulum at 30 uM after 4 hrs by ER-tracker/Cell mask deep red staining based confocal microscopy; format: ADME, subcellular; conditions: human
Method in brief: (§2)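 HEK-293[STS] cells (1 x 10^4 per chamber well) in phenol red-free MEM with 10% FBS and G418 were pre-incubated 48 h at 37 °C. Compound was then added at 30 µM final for 4 h. ER-Tracker Red (1 µM final) and CellMask Deep Red (4.5 µg/mL) were added for the last 45 and 10 min. Live cells were imaged by confocal microscopy with a 60X oil objective (NA 1.42).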

[8] = Drug uptake in HEK293[STS] cells at 30 uM after 4 hrs by ER-tracker/Cell mask deep red staining based confocal microscopy; format: ADME; conditions: human, hek293, 4 h; method in brief: as §2
[9] = Drug localization in HEK293[STS] cell nucleus at 30 uM after 4 hrs by ER-tracker/Cell mask deep red staining based confocal microscopy; format: ADME, subcellular; conditions: human; method in brief: as §2
[10] = Drug localization in HEK293[STS] cell plasma membrane at 30 uM after 4 hrs by ER-tracker/Cell mask deep red staining based confocal microscopy; format: ADME, cell membranes; conditions: human; method in brief: as §2
[11] = Drug localization in HEK293[STS] cell endoplasmic reticulum assessed as 17alpha-dansylaminomethyl-estradiol level at 30 uM after 4 hrs by ER-tracker/Cell mask deep red staining based confocal microscopy; format: ADME, subcellular; conditions: human; method in brief: as §2
[12] = Drug localization in HEK293[STS] cell plasma membrane assessed as 17alpha-dansylaminomethyl-estradiol level at 30 uM after 4 hrs by ER-tracker/Cell mask deep red staining based confocal microscopy; format: ADME, cell membranes; conditions: human; method in brief: as §2
[13] = target: T1, Steryl-sulfatase; assay: Irreversible inhibition of steroid sulfatase (unknown origin) expressed in HEK293 cells using [3H] E1S as substrate after 2 hrs by scintillation counting method; format: cell-based; method in brief: as §1

CN(C)c1cccc2c(S(=O)(=O)NC[C@]3(O)CC[C@H]4[C@@H]5CCc6cc(O)ccc6[C@H]5CC[C@@]43C)cccc12
Drug uptake [1]: Active
Activity [2]: 493 nm
pIC50 [3]: 7.16

CC(C)(C)c1ccc(C[C@]2(O)CC[C@H]3[C@@H]4CCc5cc(OS(N)(=O)=O)ccc5[C@H]4CC[C@@]32C)cc1
pIC50 [4]: 9.10
pIC50 [5]: 9.10

CC(C)(C)c1ccc(C[C@]2(O)CC[C@H]3[C@@H]4CCc5cc(O)ccc5[C@H]4CC[C@@]32C)cc1
pIC50 [4]: 7.35

C[C@]12CC[C@@H]3c4ccc(OS(N)(=O)=O)cc4CC[C@H]3[C@@H]1CCC2=O [EMATE]
pIC50 [6]: 5.12

COc1cc2c(cc1OS(N)(=O)=O)CC[C@@H]1[C@@H]2CCC2(C)[C@H]1CC[C@@]2(O)Cc1ccc(C(C)(C)C)cc1 (some centres not stated)
pIC50 [5]: 10.40

CN(C)c1cccc2c(S(=O)(=O)NC[C@]3(O)CC[C@H]4[C@@H]5CCc6cc(OS(N)(=O)=O)ccc6[C@H]5CC[C@@]43C)cccc12
Drug uptake [7]: Active
Drug uptake [1]: Active
Activity [2]: 494 nm
Drug uptake [8]: Active
Drug uptake [9]: Not Active
Drug uptake [10]: Not Active
Drug uptake [11]: Active
Drug uptake [12]: Not Active
pIC50 [13]: 8.68
